Test results as given in ChEMBL document CHEMBL1122125, “Synthesis and in vivo antitumor activity of potential 5-fluorouracil prodrugs” (1982).

Legend:
Assay type in all cases: functional
[1] = tested on: L1210; assay: Evaluated for cytotoxicity against L1210 mouse leukemia cells; conditions: read-out: ID50 (the source's name)
Procedure, shortened: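 L1210 murine leukemia cells in Eagle's minimal essential medium with 15% fetal calf serum, streptomycin (100 μg/mL), penicillin (100 units/mL) and 0.05 mM 2-mercaptoethanol. Cells counted by Coulter counter after 48 h exposure. ID50 is the 50% growth-inhibitory dose. Triplicate assays, standard deviation ±10%.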

[2] = tested on: Mus musculus; assay: Antitumor activity was determined for average 7-day weight change against P-388 leukemia in mice at a dose of 32 mg/kg
Procedure, shortened: (§1)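 Male B6D2F1J mice given 10⁶ P-388 cells ip on day 0, then treated ip once daily on days 1-4 (qd × 4), 5 mice per dose group. Compounds dosed in sterile saline, except one lipophilic thioether given in 10% Tween 80. Mice weighed on days 1 and 7; mean weight per mouse on day 1 and 7-day weight change reported in g and as percent.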

[3] = tested on: Mus musculus; assay: Antitumor activity was determined for average 7-day weight change against P-388 leukemia in mice at a dose of 8 mg/kg; procedure, shortened: as §1
[4] = tested on: Mus musculus; assay: Antitumor activity was determined for average weight on day 1 against P-388 leukemia in mice at a dose of 32 mg/kg
Procedure, shortened: (§2)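 Male B6D2F1J mice, groups of 5, inoculated ip with 10⁶ P-388 cells on day 0. Drug given ip on days 1-4 (qd × 4) in sterile saline, or in 10% Tween 80 for the poorly water-soluble thioether. Average weight per mouse recorded on day 1, with reweighing on day 7 for percent weight change. Untreated control groups had 10-17 animals per experiment.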

[5] = tested on: Mus musculus; assay: Antitumor activity was determined for average weight on day 1 against P-388 leukemia in mice at a dose of 8 mg/kg; procedure, shortened: as §2
[6] = tested on: Mus musculus; assay: Antitumor activity was determined for average weight on day 1 against P-388 leukemia in mice at a dose of 16 mg/kg; procedure, shortened: as §1
[7] = tested on: Mus musculus; assay: Percent increase in life span against P-388 leukemia in mice was determined at a dose of 32 mg/kg; conditions: P388
Procedure, shortened: (§3)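 Male B6D2F1J mice, 5 per dose group, received 10⁶ P-388 cells ip on day 0. Dosing was ip qd × 4 on days 1-4 in sterile saline, or 10% Tween 80 for the butyl thioether. Median survival times of treated (T) and untreated control (C, 10-17 mice) groups were compared: %ILS = [(T/C) − 1]100. Weights taken on days 1 and 7.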

[8] = tested on: Mus musculus; assay: Percent increase in life span against P-388 leukemia in mice was determined at a dose of 8 mg/kg; conditions: P388; procedure, shortened: as §3
[9] = tested on: Mus musculus; assay: Antitumor activity was determined for average 7-day weight change against P-388 leukemia in mice at a dose of 16 mg/kg; procedure, shortened: as §1
[10] = tested on: Mus musculus; assay: Percent increase in life span against P-388 leukemia in mice was determined at a dose of 16 mg/kg; conditions: P388; procedure, shortened: as §3
[11] = tested on: Mus musculus; assay: Antitumor activity was determined for survival range of mice against P-388 leukemia in mice at a dose of 8 mg/kg
Procedure, shortened: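 Male B6D2F1J mice, 5 per dose group, implanted ip with 10⁶ P-388 leukemia cells on day 0. Drug given ip daily on days 1-4 (qd × 4) in sterile saline, or in 10% Tween 80 for the butyl thioether. Survival range recorded in days. Untreated control groups had 10-17 animals per experiment. Mice weighed on days 1 and 7.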

[12] = tested on: Mus musculus; assay: Antitumor activity was determined for median survival of mice against P-388 leukemia in mice at a dose of 16 mg/kg
Procedure, shortened: (§4)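 Male B6D2F1J mice implanted ip with 10⁶ P-388 cells on day 0; test agents given ip on days 1–4 (qd × 4) in sterile saline, or in 10% Tween 80 for the lipophilic thioether. Groups of 5 treated mice, with 10–17 untreated controls per experiment. Mice weighed on days 1 and 7 to give the 7-day weight change in g and %. Survival recorded in days as median and range.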

[13] = tested on: Mus musculus; assay: Antitumor activity was determined for median survival of mice against P-388 leukemia in mice at a dose of 8 mg/kg; procedure, shortened: as §4
[14] = tested on: Mus musculus; assay: Antitumor activity was determined for survival range of mice against P-388 leukemia in mice at a dose of 16 mg/kg; procedure, shortened: as §4
[15] = tested on: Mus musculus; assay: Antitumor activity was determined for survival range of mice against P-388 leukemia in mice at a dose of 32 mg/kg; procedure, shortened: as §4
[16] = tested on: Mus musculus; assay: Antitumor activity was determined for median survival of mice against P-388 leukemia in mice at a dose of 32 mg/kg; procedure, shortened: as §4
[17] = tested on: Mus musculus; assay: Antitumor activity was determined for 7-day average percent weight change against P-388 leukemia in mice at a dose of 16 mg/kg; procedure, shortened: as §1
[18] = tested on: Mus musculus; assay: Antitumor activity was determined for 7-day average percent weight change against P-388 leukemia in mice at a dose of 8 mg/kg; procedure, shortened: as §1
[19] = tested on: Mus musculus; assay: Antitumor activity was determined for 7-day average percent weight change against P-388 leukemia in mice at a dose of 32 mg/kg; procedure, shortened: as §1

`CCOC(=O)[C@H]1OC(n2cc(F)c(=O)[nH]c2=O)[C@H](O)[C@@H]1O` (stereo not given in full) was tested, and the IC50 [1] was > 1000 µM.

Work on `NC[C@H]1OC(n2cc(F)c(=O)[nH]c2=O)[C@H](O)[C@@H]1O` (stereo not given in full) yielded an Average weight [2] of 3.2 g mouse-1, an Average weight [3] of 5.8 g mouse-1 and an Average weight [4] of 26.8 g mouse-1. It also gave an Average weight [5] of 25.6 g mouse-1, an Average weight [6] of 26.4 g mouse-1 and an ILS at 32 mg/kg [7] of 8%. It also gave an ILS at 8 mg/kg [8] of 0%, an Average weight [9] of 4.4 g mouse-1 and an ILS at 16 mg/kg [10] of 0%. The Survival range [11] was 11, the Survival median [12] was 12 and the Survival median [13] was 12. For the same compound, the Survival range [14] was 10, the Survival range [15] was 11 and the Survival median [16] was 13. For the same compound, the Weight change [17] was 16%, the Weight change [18] was 23% and the IC50 [1] was 38 µM. The Weight change [19] was 12%.
